# Data reported in ChEMBL document CHEMBL4251573, “Synthesis and biological evaluation of N-substituted 3-oxo-1,2,3,4-tetrahydro-quinoxaline-6-carboxylic acid derivatives as tubulin polymerization inhibitors” (Eur J Med Chem, 2018).
# Active and inactive are the calls of the source. The calls are words filed in the database; no cut-off is given here.
# How the values were obtained:
# HeLa [1] = experiment: Cell cycle arrest in human HeLa cells assessed as accumulation at G0/G1 phase at 0.15 uM after 24 hrs by propidium iodide staining-based flow cytometric method (reference value: 62.2%); format: functional
# HeLa [2] = experiment: Cell cycle arrest in human HeLa cells assessed as accumulation at G2/M phase at 0.20 uM after 24 hrs by propidium iodide staining-based flow cytometric method (reference value: 19.9%); format: functional
# HeLa [3] = experiment: Induction of apoptosis in human HeLa cells assessed as late apoptotic cells at 0.20 uM after 24 hrs by annexin V-FITC/propidium iodide staining-based flow cytometric method (reference value: 0.15%); format: functional
# HeLa [4] = experiment: Cell cycle arrest in human HeLa cells assessed as accumulation at S phase at 0.15 uM after 24 hrs by propidium iodide staining-based flow cytometric method (reference value: 10.3%); format: functional
# HeLa [5] = experiment: Induction of apoptosis in human HeLa cells assessed as early apoptotic cells at 0.20 uM after 24 hrs by annexin V-FITC/propidium iodide staining-based flow cytometric method (reference value: 2.31%); format: functional
# HeLa [6] = experiment: Induction of apoptosis in human HeLa cells assessed as cell shrinkage at 0.10 to 0.20 uM by microscopic method; format: functional, cell-based
# Outline: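 Morphology of HeLa cells was examined by light microscopy after 24 h exposure to 0.10, 0.15 or 0.20 μM, or 0.1% DMSO, alongside the annexin V/PI experiment.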
# HeLa [7] = experiment: Induction of apoptosis in human HeLa cells assessed as necrotic cells at 0.15 uM after 24 hrs by annexin V-FITC/propidium iodide staining-based flow cytometric method (reference value: 0.15%); format: functional
# HeLa [8] = experiment: Cell cycle arrest in human HeLa cells assessed as accumulation at sub G1 phase at 0.10 uM after 24 hrs by propidium iodide staining-based flow cytometric method (reference value: 7.6%); format: functional
# SMMC-7721 = experiment: Antiproliferative activity against human SMMC7721 cells after 72 hrs by MTT assay; format: functional, cell-based; details: SMMC-7721, 72 h
# Outline: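 HeLa and SMMC-7721 cells in log phase were seeded at 4000-6000 cells/well. After 24 h, quadruplicate wells were treated with a series of concentrations for 72 h. DMSO stocks were 5 mmol/L, with final DMSO below 0.1%. MTT (10 mg/mL in PBS) was added for 4 h, medium replaced with DMSO, and OD read at 490 nm. IC50 came from at least five concentrations; mean and SD of at least three independent experiments.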
# HeLa [9] = experiment: Cell cycle arrest in human HeLa cells assessed as accumulation at G0/G1 phase at 0.20 uM after 24 hrs by propidium iodide staining-based flow cytometric method (reference value: 62.2%); format: functional
# Sus scrofa = organism: Sus scrofa; experiment: Competitive binding affinity to porcine brain tubulin preincubated for 1 hr followed by colchicine addition measured after 1 hr by fluorescence assay
# Outline: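 Tubulin (4 μM) in 80 mM PIPES pH 6.9, 2 mM MgCl2 and 0.5 mM EGTA was preincubated 1 h at 37 °C with 0.1, 1, 5 or 10 μM test agent, with DMSO as control. Colchicine (10 μM) was then added for another 1 h at 37 °C. Tubulin-colchicine fluorescence was read at ex 340/em 435 nm and normalized to DMSO; at least three replicates, mean ± SD.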
# HeLa [10] = experiment: Cell cycle arrest in human HeLa cells assessed as accumulation at G0/G1 phase at 0.25 uM after 24 hrs by propidium iodide staining-based flow cytometric method (reference value: 62.2%); format: functional
smiles,measurement,setting,value
COC(=O)c1ccc2c(c1)NC(=O)CN2C(=O)c1cc(OC)c(OC)c(OC)c1,Activity,HeLa [1],30.6%
same,Activity,HeLa [2],40.4%
same,Activity,HeLa [3],14.4%
same,Activity,HeLa [4],8.3%
same,Activity,HeLa [5],17.05%
same,Activity,HeLa [6],Active
same,Activity,HeLa [7],3.81%
same,Activity,HeLa [8],13.1%
same,IC50,SMMC-7721,71 nM
same,Activity,HeLa [9],18.4%
same,Activity,Sus scrofa,Dose-dependent effect
same,Activity,HeLa [10],13.8%
